Experimental data of several laboratories.
Compare with care: the assays were run in different laboratories.
VIPR1: Vasoactive intestinal polypeptide receptor 1 (VIPR1, Homo sapiens, UniProt P32241)
SULT1B1: Sulfotransferase 1B1 (SULT1B1, Homo sapiens, UniProt O43704)

| SMILES | target | test | system | conditions | measurement | result |
| --- | --- | --- | --- | --- | --- | --- |
| COc1ncccc1-c1cnn2ccc(N3CCN(C(=O)OC(C)C)CC3)nc12 | Bone morphogenetic protein receptor type-1B (BMPR1B, Homo sapiens, UniProt O00238) | binding, competition with immobilised ligand |  | 1 µM | remaining binding | 100% |
| O=C(Nc1cccnc1)N1CCC(Cc2cccc(Oc3ccc(C(F)(F)F)cn3)c2)CC1 | Fatty-acid amide hydrolase 1 (Faah, Rattus norvegicus, UniProt P97612) | enzyme activity, inhibitor |  |  | kinact/KI | 3900 M⁻¹ s⁻¹ |
| Nc1ncc(-c2nc(N3CCOCC3)nc(N3CCOCC3)n2)c(C(F)F)n1 | Uncharacterized serine/threonine-protein kinase SBK3 (SBK3, Homo sapiens, UniProt P0C264) | binding, competition with immobilised ligand |  | 10 µM | remaining binding | 85% |
| O=[N+]([O-])c1cc[n+]([O-])c2ccccc12 | TcPGFS (Trypanosoma cruzi, UniProt Q8I6L9) | enzyme activity, inhibitor |  | 200 µM | remaining activity | 76% |
| O=C(Nc1cccnn1)N1CCN([C@@H]2CCOc3cc(C(F)(F)F)ccc32)CC1 | VIPR1 | cell-free assay |  | 20 µM | inhibition | -11% |
| CCN(CC)CCCC[C@H](NC(=O)[C@H](CC(C)C)NC(=O)[C@H](C)NC(=O)[C@H](Cc1ccccc1)NC(=O)c1ccc(C(C)(C)C)cc1)C(=O)N[C@@H](CO)C(=O)OC | VIPR1 | ligand displacement, radioligand |  | 10 µM | remaining binding | 110% |
| Cc1nn(C)cc1-c1nc2c(N3CCN(Cc4ccc(Cl)cc4)CC3)c(Cl)cnc2[nH]1 | Wee1-like protein kinase 2 (WEE2, Homo sapiens, UniProt P0C1S8) | binding, competition with immobilised ligand |  | 1 µM | remaining binding | 99% |
| COc1cc(Br)cc(Br)c1Oc1cc(Br)cc(Br)c1O | SULT1B1 | enzyme activity, substrate |  |  | Km | 24.9 µM |
| N=C(N)c1ccc2cc(OC(=O)c3ccc(N=C(N)N)cc3)ccc2c1 | Cathepsin S (CTSS, Homo sapiens, UniProt P25774) | enzyme activity, inhibitor |  | 10 µM | inhibition | 8% |
| CN1CCN(c2cc(-c3ccncc3)c(-c3ccc4ccccc4c3)nn2)CC1 | Prokineticin receptor 1 (PROKR1, Homo sapiens, UniProt Q8TCW9) | calcium signal, agonist | PK-1 | 12.5 µM | activation | -0.3% |
| CN(C)C(=O)COC(=O)Cc1ccc(OC(=O)c2ccc(NC(=N)N)cc2)cc1 | Dipeptidyl peptidase 3 (DPP3, Homo sapiens, UniProt Q9NY33) | enzyme activity, inhibitor |  | 10 µM | inhibition | 8% |
| Oc1c(Br)cc(Br)cc1Oc1ccc(Br)cc1Br | SULT1B1 | enzyme activity, substrate |  |  | Km | 0.172 µM |
